Structures are written as SMILES.

For test [1], the target named is T1, 5-hydroxytryptamine receptor 1A (Rattus norvegicus, UniProt P19327).
T1 sequence (P19327 whole entry): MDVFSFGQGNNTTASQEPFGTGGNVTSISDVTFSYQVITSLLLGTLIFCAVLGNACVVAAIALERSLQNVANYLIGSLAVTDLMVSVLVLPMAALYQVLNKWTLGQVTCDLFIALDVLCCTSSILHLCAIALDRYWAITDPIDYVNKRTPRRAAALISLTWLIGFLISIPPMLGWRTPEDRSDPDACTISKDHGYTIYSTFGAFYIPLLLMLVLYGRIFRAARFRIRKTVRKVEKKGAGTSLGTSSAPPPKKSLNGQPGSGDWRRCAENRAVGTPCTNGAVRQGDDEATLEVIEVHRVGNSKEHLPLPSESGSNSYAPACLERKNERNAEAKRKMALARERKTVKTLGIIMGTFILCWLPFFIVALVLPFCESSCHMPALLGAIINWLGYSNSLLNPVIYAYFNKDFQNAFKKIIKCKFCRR
As to the kind of experiment: Binding affinity at 5-hydroxytryptamine 1A (5-HT1A) receptor in rat cerebral cortex using [3H]8-OH-DPAT as radioligand. The class given is tissue-based.

Test [2] has as its target D(2) dopamine receptor (Rattus norvegicus, UniProt P61169). As to the kind of experiment: In vitro binding affinity towards Dopamine receptor D2 of rat striatal membranes using [3H]- raclopride. The essentials:
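Male Sprague–Dawley rat (180–200 g) striatal membranes (125–150 μg protein) incubated 60 min at 25 °C with 0.8 nM [3H]raclopride in 50 mM Tris-HCl pH 7.4 with 120 mM NaCl, 5 mM KCl, 2 mM CaCl2, 1 mM MgCl2, 0.1% ascorbic acid. Nonspecific: 1 μM (+)-butaclamol. Filtration, scintillation counting; IC50 fitted, Ki by Cheng–Prusoff; mean ± SEM of 2–4 triplicate experiments.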

The target of test [3] is T2, Adrenergic receptor alpha-1 (Rattus norvegicus, UniProt P15823+P23944+P43140).
T2 sequence (P15823 whole entry): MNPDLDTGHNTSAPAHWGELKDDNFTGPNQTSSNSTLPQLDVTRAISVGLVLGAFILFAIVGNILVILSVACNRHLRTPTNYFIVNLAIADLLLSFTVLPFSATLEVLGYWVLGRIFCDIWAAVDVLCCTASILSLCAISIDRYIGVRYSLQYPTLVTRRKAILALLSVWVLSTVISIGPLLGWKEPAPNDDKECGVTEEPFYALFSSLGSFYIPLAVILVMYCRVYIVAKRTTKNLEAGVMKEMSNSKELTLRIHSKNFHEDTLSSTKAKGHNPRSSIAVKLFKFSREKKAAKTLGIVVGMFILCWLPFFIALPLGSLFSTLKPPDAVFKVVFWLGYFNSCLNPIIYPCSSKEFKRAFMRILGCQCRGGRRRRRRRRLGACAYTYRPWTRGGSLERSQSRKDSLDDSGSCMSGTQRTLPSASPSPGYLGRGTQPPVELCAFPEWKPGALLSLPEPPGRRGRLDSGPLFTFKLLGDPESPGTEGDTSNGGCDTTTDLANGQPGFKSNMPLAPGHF
T2 sequence (P23944 whole entry): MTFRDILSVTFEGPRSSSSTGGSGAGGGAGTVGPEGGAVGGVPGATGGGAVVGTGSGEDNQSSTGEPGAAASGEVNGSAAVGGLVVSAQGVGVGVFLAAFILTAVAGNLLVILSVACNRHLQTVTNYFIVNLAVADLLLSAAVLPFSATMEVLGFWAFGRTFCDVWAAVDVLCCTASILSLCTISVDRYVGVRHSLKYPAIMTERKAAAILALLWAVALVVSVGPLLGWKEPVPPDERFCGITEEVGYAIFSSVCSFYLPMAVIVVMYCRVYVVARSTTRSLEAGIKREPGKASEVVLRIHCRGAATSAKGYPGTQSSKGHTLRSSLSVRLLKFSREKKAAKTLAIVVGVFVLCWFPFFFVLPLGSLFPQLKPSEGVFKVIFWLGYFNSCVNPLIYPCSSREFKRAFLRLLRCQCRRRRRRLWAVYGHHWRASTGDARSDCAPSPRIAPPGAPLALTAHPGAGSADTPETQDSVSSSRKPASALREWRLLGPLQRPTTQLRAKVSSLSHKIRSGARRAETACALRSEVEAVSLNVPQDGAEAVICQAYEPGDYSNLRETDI
T2 sequence (P43140 whole entry): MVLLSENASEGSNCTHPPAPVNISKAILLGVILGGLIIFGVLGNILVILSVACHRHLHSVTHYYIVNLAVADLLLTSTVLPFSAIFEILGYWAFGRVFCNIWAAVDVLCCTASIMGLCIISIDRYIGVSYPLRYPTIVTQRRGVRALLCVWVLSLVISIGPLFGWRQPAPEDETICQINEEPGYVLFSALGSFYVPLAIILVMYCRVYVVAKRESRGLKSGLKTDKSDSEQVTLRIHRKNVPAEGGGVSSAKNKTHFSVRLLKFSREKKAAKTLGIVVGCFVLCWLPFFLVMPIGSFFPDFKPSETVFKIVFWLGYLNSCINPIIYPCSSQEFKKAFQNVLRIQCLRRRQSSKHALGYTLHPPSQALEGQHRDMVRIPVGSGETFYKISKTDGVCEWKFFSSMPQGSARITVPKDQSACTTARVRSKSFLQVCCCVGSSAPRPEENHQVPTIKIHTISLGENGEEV
As to the kind of experiment: In vitro binding affinity was evaluated on alpha-1 adrenergic receptor from rat cerebral cortex by using [3H]prazosin as radioligand. The format is tissue-based. The essentials:
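Nonspecific: 10 μM phentolamine. Filter-bound radioactivity by scintillation; IC50 from competition curves, Ki by Cheng–Prusoff; mean ± SEM of 2–4 triplicate experiments.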

D(2) dopamine receptor, sequence (P61169 whole entry): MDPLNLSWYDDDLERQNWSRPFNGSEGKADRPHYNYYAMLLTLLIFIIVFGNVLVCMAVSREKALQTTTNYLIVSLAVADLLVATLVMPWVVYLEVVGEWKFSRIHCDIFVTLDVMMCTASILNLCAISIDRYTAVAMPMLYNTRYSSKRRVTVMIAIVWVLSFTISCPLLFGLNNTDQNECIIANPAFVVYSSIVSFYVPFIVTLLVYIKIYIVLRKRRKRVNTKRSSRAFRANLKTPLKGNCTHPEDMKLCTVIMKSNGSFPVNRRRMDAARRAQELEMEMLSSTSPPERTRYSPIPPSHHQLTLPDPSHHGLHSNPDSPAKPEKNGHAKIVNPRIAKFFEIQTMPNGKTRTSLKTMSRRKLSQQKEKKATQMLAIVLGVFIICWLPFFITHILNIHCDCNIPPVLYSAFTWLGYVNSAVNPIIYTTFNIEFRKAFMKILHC

For `O=C1CC(=C2c3ccccc3-c3ccccc32)C(=O)N1CCCN1CCN(c2cccc(C(F)(F)F)c2)CC1`, the results for the Ki in test [1], in test [2] and in test [3] were greater than 1000 nM, greater than 10000 nM and greater than 10000 nM, respectively.

As for `COc1ccccc1N1CCN(CN2C(=O)CC(=C3c4ccccc4-c4ccccc43)C2=O)CC1`, the Ki in test [1] was 61 nM; in test [2] it was greater than 10000 nM; in test [3] it was greater than 1000 nM.

Regarding `O=C1CC(=C2c3ccccc3-c3ccccc32)C(=O)N1CCCCN1CCN(c2ccc(F)cc2)CC1`, the Ki in test [1] was greater than 10000 nM; in test [2], greater than 10000 nM; in test [3] it was 266 nM.

On to `O=C1CC(=C2c3ccccc3-c3ccccc32)C(=O)N1CCCCN1CCN(c2cccc(Cl)c2)CC1`, for which the Ki in test [1] was 72 nM; in test [2], greater than 1000 nM; in test [3], 249 nM.

For `O=C1CC(=C2c3ccccc3-c3ccccc32)C(=O)N1CCCCN1CCN(c2cccc(C(F)(F)F)c2)CC1`, the Ki was greater than 1000 nM in test [1], greater than 1000 nM in test [2] and greater than 10000 nM in test [3].

As for `O=C1CC(=C(c2ccccc2)c2ccccc2)C(=O)N1CCCCN1CCN(c2cccc(C(F)(F)F)c2)CC1`, the Ki in test [1] turned out to be 15 nM.

On to `O=C1CC(=C2c3ccccc3-c3ccccc32)C(=O)N1CN1CCN(c2ccc(F)cc2)CC1`, for which the figures for the Ki in test [1], in test [2] and in test [3] were greater than 1000 nM, greater than 10000 nM and greater than 1000 nM, respectively.

As to `COc1ccccc1N1CCN(CCCCN2C(=O)CC(=C3c4ccccc4-c4ccccc43)C2=O)CC1`, the Ki in test [1] is 9 nM; in test [2], greater than 10000 nM; in test [3], 10 nM.

Regarding `O=C1CC(=C2c3ccccc3-c3ccccc32)C(=O)N1CN1CCN(c2cccc(C(F)(F)F)c2)CC1`, the Ki in test [1] is 114 nM; in test [2] it was greater than 10000 nM; in test [3], 791 nM.

Regarding `O=C1CC(=C2c3ccccc3-c3ccccc32)C(=O)N1CCCN1CCN(c2cccc(Cl)c2)CC1`, the Ki in test [1] is greater than 1000 nM; in test [2] it was greater than 10000 nM; in test [3] it was greater than 10000 nM.

For `COc1ccccc1N1CCN(CCCN2C(=O)CC(=C3c4ccccc4-c4ccccc43)C2=O)CC1`, the Ki is 37 nM in test [1], greater than 1000 nM in test [2] and 161 nM in test [3].

Take `COc1ccccc1N1CCN(C/C=C\CN2C(=O)CC(=C(c3ccccc3)c3ccccc3)C2=O)CC1`: the affinity in test [1], expressed as Ki, was 237 nM.

On to `COc1ccccc1N1CCN(C/C=C/CN2C(=O)CC(=C(c3ccccc3)c3ccccc3)C2=O)CC1`, for which, in test [1], affinity was put at a Ki of 27 nM.

With `O=C1CC(=C2c3ccccc3-c3ccccc32)C(=O)N1CCCN1CCN(c2ccccc2)CC1`, the Ki in test [1] was greater than 1000 nM; in test [2] it was greater than 1000 nM; in test [3] it was 646 nM.

As to `O=C1CC(=C2c3ccccc3-c3ccccc32)C(=O)N1CCN1CCN(c2ccccc2)CC1`, the values for the Ki in test [1], in test [2] and in test [3] were greater than 10000 nM, greater than 10000 nM and 196 nM, respectively.

As to `O=C1CC(=C2c3ccccc3-c3ccccc32)C(=O)N1CCN1CCN(c2cccc(Cl)c2)CC1`, the Ki in test [1], in test [2] and in test [3] was greater than 10000 nM each time.

On to `O=C1CC(=C2c3ccccc3-c3ccccc32)C(=O)N1CCN1CCN(c2ccc(F)cc2)CC1`, for which the Ki is greater than 10000 nM in test [1], greater than 10000 nM in test [2] and 56 nM in test [3].

For the compound `O=C1CC(=C2c3ccccc3-c3ccccc32)C(=O)N1CN1CCN(c2ccccc2)CC1`, the Ki in test [1] is 201 nM; in test [2] it was greater than 10000 nM; in test [3] it was greater than 1000 nM.

With `O=C1CC(=C2c3ccccc3-c3ccccc32)C(=O)N1CN1CCN(c2cccc(Cl)c2)CC1`, the Ki was 42 nM in test [1], greater than 10000 nM in test [2] and 316 nM in test [3].

Regarding `O=C1CC(=C2c3ccccc3-c3ccccc32)C(=O)N1CCCN1CCN(c2ccc(F)cc2)CC1`, the figures for the Ki in test [1], in test [2] and in test [3] were greater than 10000 nM, greater than 10000 nM and 61 nM, respectively.

As for `O=C1CC(=C2c3ccccc3-c3ccccc32)C(=O)N1CCN1CCN(c2cccc(C(F)(F)F)c2)CC1`, the Ki in test [1], in test [2] and in test [3] was greater than 10000 nM in each case.

Regarding `COc1ccccc1N1CCN(CCN2C(=O)CC(=C3c4ccccc4-c4ccccc43)C2=O)CC1`, the Ki in test [1] was greater than 10000 nM; in test [2], greater than 10000 nM; in test [3] it was 57 nM.

On to `O=C1CC(=C2c3ccccc3-c3ccccc32)C(=O)N1CCCCN1CCN(c2ccccc2)CC1`, for which the values for the Ki in test [1], in test [2] and in test [3] were 14 nM, 397 nM and 60 nM, respectively.

As for `COc1ccccc1N1CCN(CC#CCN2C(=O)CC(=C(c3ccccc3)c3ccccc3)C2=O)CC1`, affinity in test [1] was put at a Ki of 6.6 nM.

`O=C1CC(=C(c2ccccc2)c2ccccc2)C(=O)N1CCCCN1CCN(c2ccc(F)cc2)CC1` displayed a Ki in test [3] of 51 nM.

Usually Ki stands for the equilibrium dissociation constant of an inhibitor or competing ligand from its target. High values mean lower affinity, low ones higher affinity.

(Values after ChEMBL document CHEMBL1132270, “Synthesis and structure-activity relationships of a new model of arylpiperazines. 4. 1-[omega-(4-Arylpiperazin-1-yl)alkyl]-3-(diphenylmethylene) - 2, 5-pyrrolidinediones and -3-(9H-fluoren-9-ylidene)-2, 5-pyrrolidinediones: study of the steric requirements of the terminal amide fragment on 5-HT1A …” (J Med Chem, 1999).)
